Screening data: PubChem, The Scripps Research Institute Molecular Screening Center
Shown are actives, neighbours in structure and some others; about 1.8% of the full set was active somewhere.
SIAE primary – human SIAE inhibitors, primary screen, biochemical, fluorescence polarization, FP-Rh probe, 1536-well HTS | Sialate O-acetylesterase (Homo sapiens), Q9HAT2 | SIAE FP-Rh probe binding | inhibition, % at 9.66 µM | 370,000 compounds, 0.69% hits;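 active = inhibition above a cutoff: mean of compounds within the control limits plus 3 SD of those, cut at about 17% in these data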
HTRA1 inhibitor – HTRA1 serine protease inhibitors, primary screen, biochemical, fluorescence polarization, HTS; recombinant HTRA1, FP-rhodamine activity-based probe; inhibition, % at 5.96 µM; 340,000 compounds, 0.5% hits; AID 504803, 2011; in the data active = inhibition above about 36%
Target sequence (Q92743 whole entry, looked up): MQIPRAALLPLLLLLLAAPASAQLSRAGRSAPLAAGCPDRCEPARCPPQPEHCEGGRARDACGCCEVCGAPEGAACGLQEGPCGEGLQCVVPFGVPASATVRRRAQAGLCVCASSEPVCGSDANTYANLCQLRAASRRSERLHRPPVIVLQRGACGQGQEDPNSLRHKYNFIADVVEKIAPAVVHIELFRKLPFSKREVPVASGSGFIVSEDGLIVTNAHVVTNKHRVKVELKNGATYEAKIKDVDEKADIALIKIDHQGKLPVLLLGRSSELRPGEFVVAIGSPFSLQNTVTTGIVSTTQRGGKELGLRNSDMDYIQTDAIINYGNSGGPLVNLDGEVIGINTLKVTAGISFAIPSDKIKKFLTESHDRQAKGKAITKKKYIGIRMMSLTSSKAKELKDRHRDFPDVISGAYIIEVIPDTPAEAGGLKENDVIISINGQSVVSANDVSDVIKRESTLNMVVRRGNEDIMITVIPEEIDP
ABHD4 inh – ABHD4 inhibitors, primary screen, biochemical, fluorescence polarization, mouse; (Lyso)-N-acylphosphatidylethanolamine lipase (Mus musculus), Q8VD66; 370,000 compounds, 0.54% hits; inhibition, % at 8.92 µM; purified mABHD4, FP-Rh probe fluorescence polarization;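 active = inhibition exceeding the mean over every tested compound plus 3 SD, cut at about 30% in these data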
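system = mouse ABHD4 enzyme, wild type | medium = HEPES pH 7.0, NaCl, Pluronic buffer | also added = FP-Rh probe | incubation = Enzyme–compound pre-incubation 45 min, then probe 60 min, both 25 °C | technique = fluorescence polarization, excitation 525 nm, emission 598 nm, BODIPY TMR filters | controls = S159A mutant high control, sample median low control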
DDE Tn6 FP inh – inhibitors of Tn6 peptide binding to fibrin DD(E), primary screen, biochemical, fluorescence polarization, human fibrin, Tn6 probe | Fibrinogen beta chain (Homo sapiens), P02675 | AID 720509, 2013 | inhibition, % at 8.3 µM | 370,000 compounds, 0.21% hits | Fibrin DD(E) TRITC-Tn6 fluorescence polarization displacement;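 active = inhibition above a per-campaign cutoff: mean of compounds within control limits plus 3 SD, cut at about 15% in these data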
TCR-CD3 inh – inhibitors of human TCR-CD3 interaction, primary screen, biochemical, fluorescence, TAMRA-labeled TCR probe | T-cell receptor (TCR) | inhibition, % at 9.4 µM | 360,000 compounds, 0.37% hits | AID 651800, 2012; in the data active = inhibition above about 19%;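 note: recombinant mutant TCR 2C K166C tagged with TAMRA read by polarization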
DDE Tn7 FP inh – inhibitors of Tn7 peptide binding to fibrin DD(E), primary screen, biochemical, fluorescence polarization, human fibrin, Tn7 probe; Fibrinogen beta chain (Homo sapiens), P02675; FP displacement of FITC-Tn7 peptide from fibrin DD(E); 0% = median of compound wells per plate; inhibition, % at 8.3 µM; 370,000 compounds, 0.13% hits; AID 720508, 2013;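 active = inhibition above the mean of compounds falling within the control limits plus 3 SD of them, cut at about 14% in these data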
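Also added: labelled Tn7 tracer, 0.1 µM; Assay system: human fibrin DD(E) protein; Amount: 2 µM fibrin DD(E); Schedule: 10 min compound pre-incubation, 3 h probe incubation at room temperature; Repeats: one replicate per compound; Read-out basis: percent inhibition; Measured by: fluorescence polarization of the labelled Tn7 tracer.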
HTRA1 inh conf – HTRA1 protease inhibitors, retest, confirmation, biochemical, fluorescence polarization. recombinant HTRA1, FP-rhodamine activity-based probe. 1,600 compounds, 66% hits. inhibition, % at 5.96 µM. shares compounds with HTRA1 inhibitor;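 active = mean inhibition over three repeats above a set limit taken from the earlier primary screen, cut at about 37% in these data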;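 note: inhibitors block probe binding so polarization drops and inhibition rises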
Large screens that a line does not name were inactive (follow-up assays come after a bar, where shown).

Cc1cc(C(=O)N/N=C/c2ccc([N+](=O)[O-])s2)n[nH]1	none
COc1ccc(N=C2NC(=O)/C(=C\C=C\c3ccco3)S2)cc1	HTRA1 inhibitor 38 | HTRA1 inh conf inactive
COc1cc(C2C(C#N)=C(N)Oc3c2c(-c2ccccc2)nn3-c2ccccc2)cc(OC)c1OC (stereo not drawn)	SIAE primary 23.4
CCn1c(/C=C/c2ccc(O)c(O)c2)nc2ccccc2c1=O	HTRA1 inhibitor 59 | HTRA1 inh conf 112
CC1(c2nnnn2Cc2ccccc2)CCCC(=O)N1Cc1cccs1 (stereo not drawn)	none (no result: HTRA1 inhibitor, TCR-CD3 inh)
O=C1CC(Nc2ccc(N3CCOCC3)cc2)C(=O)N1c1ccccc1 (stereo not drawn)	none (no result: SIAE primary, ABHD4 inh, DDE Tn6 FP inh, TCR-CD3 inh, DDE Tn7 FP inh)
CCOC(=O)c1c(C)n(-c2ccc(C)cc2)c2c(CC(C)=O)c(Br)c(OC)c(O)c12	none
Brc1ccc(C=Nc2ccc(Nc3ccccc3)cc2)s1	HTRA1 inhibitor 73 (no result: SIAE primary, ABHD4 inh, DDE Tn6 FP inh, TCR-CD3 inh, DDE Tn7 FP inh) | HTRA1 inh conf 94
COc1ccc(OC)c(/C=N/NC(=O)C(=O)N2CCCCCC2)c1	HTRA1 inhibitor 42 | HTRA1 inh conf inactive
OCCN(CCO)c1ccc2ccccc2c1	none
COc1cc(CNc2ccc(N3CCCC3)cc2)cc(Cl)c1OC	HTRA1 inhibitor 41 | HTRA1 inh conf inactive
COc1ccc(C=NNc2ccc(S(=O)(=O)Nc3ccccc3C(=O)O)cc2[N+](=O)[O-])c(OC)c1	HTRA1 inhibitor 47 (no result: SIAE primary, ABHD4 inh, DDE Tn6 FP inh, TCR-CD3 inh, DDE Tn7 FP inh) | HTRA1 inh conf 39
Nc1cccc(Nc2nc(OC(C(F)(F)F)C(F)(F)F)nc(OC(C(F)(F)F)C(F)(F)F)n2)c1	HTRA1 inhibitor 38 | HTRA1 inh conf inactive
O=C1C=C(Nc2ccc(O)cc2)C(=O)c2ccccc21	HTRA1 inhibitor 37.4 | HTRA1 inh conf inactive
CCCCCCCCCCCCCCCCn1cc[n+](CC(C)=O)c1	HTRA1 inhibitor 72 (no result: SIAE primary, ABHD4 inh, DDE Tn6 FP inh, TCR-CD3 inh, DDE Tn7 FP inh) | HTRA1 inh conf 86
CC(C)c1cc(C(F)(F)F)nc(NNc2nc(C(C)C)cc(C(F)(F)F)n2)n1	none
COc1cc(/C=N/n2c(-c3ccc4c(c3)NC(=O)CO4)csc2=Nc2cccc(C)c2)ccc1O	SIAE primary 41.0, HTRA1 inhibitor 43.7 | HTRA1 inh conf 81.6
Fc1c(F)c(F)c(N/N=C/c2c[nH]c3ccccc23)c(F)c1F	HTRA1 inhibitor 43 | HTRA1 inh conf 42
C=CCc1cccc(/C=N/NC(=O)c2ccc3nc[nH]c3c2)c1O	none
CCCCNc1c2c3c(cccc3n(C)c1=O)C(=O)c1ccccc1-2	HTRA1 inhibitor 68 (no result: SIAE primary, ABHD4 inh, DDE Tn6 FP inh, TCR-CD3 inh, DDE Tn7 FP inh) | HTRA1 inh conf 70
CC(=O)c1cc(F)c(N2CCN(CCC#N)CC2)cc1C	SIAE primary 26.9
O=[N+]([O-])c1ccccc1Nc1nc(-c2cccnc2)cs1	none
C/C(=N\Nc1nc(-c2cc(C)ccc2C)cs1)c1cc2c(ccc3ccccc32)oc1=O	HTRA1 inhibitor 52.7 | HTRA1 inh conf inactive
C=CCN1[C@@H](CC(C)C)COc2cccc(N3CCCC3)c2S1(=O)=O	none (no result: HTRA1 inhibitor, TCR-CD3 inh)
Brc1ccc(C2=CC(c3cccs3)n3ncnc3N2)cc1 (stereo not drawn)	DDE Tn7 FP inh 19.4
CC[n+]1ccc(C)c2cc(SC(F)(F)F)ccc21	HTRA1 inhibitor 36 (no result: SIAE primary, ABHD4 inh, DDE Tn6 FP inh, TCR-CD3 inh, DDE Tn7 FP inh) | HTRA1 inh conf inactive
CCN(CC)c1cccc(OC2=NS(=O)(=O)c3ccccc32)c1	SIAE primary 31, HTRA1 inhibitor 46, ABHD4 inh 88, DDE Tn6 FP inh 111, TCR-CD3 inh 53 | HTRA1 inh conf inactive
O=C(Nc1cccc(F)c1)OCCCN1CCC2(CCC(c3ccccc3)CC2)C1 (stereo not drawn)	none (no result: HTRA1 inhibitor, TCR-CD3 inh)
Cc1cc[n+](-c2[nH]c(=O)sc2/C=N/NC([S-])=Nc2ccccc2)cc1	none
CCN(CC)CCn1c(O)c(N=O)c2ccccc21	none
Cc1onc(-c2ccccc2Cl)c1C(=O)NCCn1c(C)cc2ccccc21	HTRA1 inhibitor 47.6 (no result: SIAE primary, ABHD4 inh, DDE Tn6 FP inh, TCR-CD3 inh, DDE Tn7 FP inh)
N/C(Cc1ccc(Cl)c(Cl)c1)=N\OC(=O)c1ccc(Br)o1	HTRA1 inhibitor active | HTRA1 inh conf inactive
COc1cc(OC)cc(C(=O)Oc2c(CN3CCOCC3)cc(Cl)c3cccnc23)c1	HTRA1 inhibitor 38.4 | HTRA1 inh conf inactive
Cc1ccc(S(=O)(=O)CCC(=O)N2CCN(c3ccc([N+](=O)[O-])cc3)CC2)cc1	none
Cc1ccc(C(=O)CSc2nnc(-c3ccccn3)n2-c2ccccc2)cc1	none (no result: HTRA1 inhibitor, TCR-CD3 inh)
CCN1CCN(c2cc(C(C)C)nc3c(-c4ccccc4)c(C)nn23)CC1	SIAE primary 18.5 (no result: HTRA1 inhibitor)
COc1cccc2c1C(=N)c1c(O)c3c(c(O)c1C2=O)CC(O)(C(C)=O)CC3OC1CC(N)C(O)C(C)O1 (stereo not drawn)	HTRA1 inhibitor 41 (no result: SIAE primary, ABHD4 inh, DDE Tn6 FP inh, TCR-CD3 inh, DDE Tn7 FP inh) | HTRA1 inh conf 43
Cc1nn2c(N3CCOCC3)cc(C(C)C)nc2c1-c1ccccc1	none
Oc1ccc(N=Cc2ccc(O)c(O)c2)cc1	HTRA1 inhibitor 57 (no result: SIAE primary, ABHD4 inh, DDE Tn6 FP inh, TCR-CD3 inh, DDE Tn7 FP inh) | HTRA1 inh conf 52
CC(CCc1ccccc1)NCC(O)c1ccc(O)c(C(N)=O)c1 (stereo not drawn)	none
CCCCN1C(=O)C(CC(=O)NC(c2ccccc2)c2ccccc2)CC(C(=O)N2CCCCCC2)=C1C (stereo not drawn)	none (no result: HTRA1 inhibitor)
Cc1sc2nc(COC(=O)CNC(=O)c3ccccc3Cl)[nH]c(=O)c2c1C	none (no result: HTRA1 inhibitor, TCR-CD3 inh)
CCCCOC(=O)N1CCOCCOCCOCC1	none
Cc1cccc(NC(=O)C2CCCN(C(=O)Nc3ccc(F)cc3)C2)c1 (stereo not drawn)	none
Oc1c(CN2CCCCC2)cc(Br)c2cccnc12	HTRA1 inhibitor 71.0 | HTRA1 inh conf 72.3
COc1ccccc1NC(=O)NNC(=O)c1ccc2ccccc2c1	none
Cc1ccc2nc(-c3ccccn3)c(NC3CCCC3)n2c1	HTRA1 inhibitor 38 | HTRA1 inh conf 38
COc1ccc(NC(=O)c2ccc3c(c2)OCO3)cc1	none
Cc1cc(C)cc(-c2c(C(=O)c3ccccc3)[nH]c(N)c2C(=O)NCCc2c[nH]c3ccccc23)c1	none (no result: HTRA1 inhibitor, TCR-CD3 inh)
Cc1cccc(-c2nnc(SCC(=O)NC3CCCC3)o2)c1	none
